From paper PMC9441147 (Drug Design, Development and Therapy, 2022)
In brackets after ≈: the same amount, converted by molar mass. Each block holds one compound with its values, some of them ahead of it.

Legend:
JAK3 = target: T1, JAK3 (Homo sapiens, UniProt P52333); assay: JAK3 enzymatic assay, 1 mM ATP; type: biochemical
T1 sequence (P52333 1-1124): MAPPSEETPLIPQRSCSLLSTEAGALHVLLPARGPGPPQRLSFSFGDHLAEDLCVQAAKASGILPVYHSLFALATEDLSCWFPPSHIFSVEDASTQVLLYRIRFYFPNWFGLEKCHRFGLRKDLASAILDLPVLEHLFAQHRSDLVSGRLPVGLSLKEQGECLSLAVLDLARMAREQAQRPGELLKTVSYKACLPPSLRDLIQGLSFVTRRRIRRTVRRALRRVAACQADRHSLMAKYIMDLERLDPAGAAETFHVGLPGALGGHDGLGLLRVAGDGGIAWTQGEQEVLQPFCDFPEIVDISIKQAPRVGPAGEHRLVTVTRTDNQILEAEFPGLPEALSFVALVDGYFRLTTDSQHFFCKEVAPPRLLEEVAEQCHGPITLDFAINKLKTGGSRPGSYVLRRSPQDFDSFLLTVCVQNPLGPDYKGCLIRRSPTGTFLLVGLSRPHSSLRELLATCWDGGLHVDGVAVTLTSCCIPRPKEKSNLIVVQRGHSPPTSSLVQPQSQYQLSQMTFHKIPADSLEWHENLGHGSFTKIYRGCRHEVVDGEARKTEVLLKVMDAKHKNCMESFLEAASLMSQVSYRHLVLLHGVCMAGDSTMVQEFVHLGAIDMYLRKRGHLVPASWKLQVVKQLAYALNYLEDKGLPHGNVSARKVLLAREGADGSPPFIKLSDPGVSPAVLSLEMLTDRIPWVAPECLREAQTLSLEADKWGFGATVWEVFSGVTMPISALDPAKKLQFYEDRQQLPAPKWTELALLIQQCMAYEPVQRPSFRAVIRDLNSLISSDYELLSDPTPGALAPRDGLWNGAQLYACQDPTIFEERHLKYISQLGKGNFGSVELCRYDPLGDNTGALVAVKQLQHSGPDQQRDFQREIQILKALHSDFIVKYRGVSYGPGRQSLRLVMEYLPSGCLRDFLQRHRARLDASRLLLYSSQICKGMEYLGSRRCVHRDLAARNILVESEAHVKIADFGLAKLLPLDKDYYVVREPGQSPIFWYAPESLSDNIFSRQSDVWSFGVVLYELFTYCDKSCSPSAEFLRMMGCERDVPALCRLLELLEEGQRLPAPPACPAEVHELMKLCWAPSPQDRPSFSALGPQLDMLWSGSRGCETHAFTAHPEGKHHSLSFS

Basic pKa, measured = type: physicochemical
[1] = Thermodynamic solubility, pH 7.4; type: physicochemical
[2] = Kinetic solubility, pH 6.8; type: physicochemical; conditions: pH 6.8, aqueous buffer, kinetic from dmso stock
[3] = Caco-2 permeability, pH 6.5; type: in vitro ADME; conditions: human, Caco-2, pH 6.5
[4] = In vitro rat plasma protein binding; type: in vitro ADME
[5] = In vivo plasma PK after IV dosing in rats; conditions: rat
In short: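 Rats received a single IV bolus of test compound, at 1.0 or 0.5 mg/kg depending on compound; n=2. Plasma was then sampled to derive clearance, steady-state volume of distribution and terminal half-life.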

[6] = Lung and plasma PK after single intratracheal dose in treatment-naïve rats; type: in vivo; conditions: rat
In short: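 Treatment-naïve rats were given a single IT dose, at a lung-deposited dose of 52 or 30 µg/kg depending on compound. Plasma and lungs were sampled at 0.03, 0.5, 2, 6, 8 and 24 h, three animals per time point. Post-caval lobes were bead-homogenized in Ringer's solution. Samples were protein-precipitated with acetonitrile containing 0.2% formic acid and internal standard, then analysed by LC-MS/MS.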

[7] = system: IFNα-induced STAT1 phosphorylation in human T cells or monocytes; assay: IFNα-induced STAT1 phosphorylation, flow cytometry; type: cell-based; conditions: read-out: IC50, IFNα, STAT1
In short: (§1)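 PBMCs were isolated by density gradient from healthy human donor blood, sometimes enriched for lymphocytes or monocytes, and rested. Cells were preincubated with serially diluted test compound (DMSO vehicle), then stimulated with the relevant cytokine. They were fixed (formaldehyde), permeabilized and stained for phospho-STAT, with isotype-control gates and surface-marker cell gating. Flow cytometry gave % phospho-STAT+ cells. Inhibition was calculated versus vehicle-treated stimulated cells to derive IC50.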

[8] = system: IL-12-induced STAT4 phosphorylation in human CD3+ T cells and CD56+ NK cells; assay: IL-12-induced STAT4 phosphorylation, flow cytometry; type: cell-based; conditions: T-cell, read-out: IC50, IL-12, STAT4
In short: as §1

[9] = system: IL-4-induced STAT6 phosphorylation in human CD4+ T cells; assay: IL-4-induced STAT6 phosphorylation, flow cytometry; type: cell-based; conditions: read-out: IC50, IL-4, STAT6
In short: as §1

[10] = system: IL-2-induced STAT5 phosphorylation in human T cells; assay: IL-2-induced STAT5 phosphorylation in human T cells, flow cytometry; type: cell-based; conditions: T-cell, read-out: IC50, IL-2, STAT5 (human)
In short: as §1

[11] = system: IL-13-induced STAT6 phosphorylation in human CD14+ monocytes; assay: IL-13-induced STAT6 phosphorylation in monocytes; type: cell-based; conditions: Monocyte, read-out: IC50, IL-13, STAT6
In short: as §1

[12] = system: TSLP-induced production of CCL17 in human CD14+ monocytes; assay: TSLP-induced CCL17 release in monocytes; type: cell-based; conditions: Monocyte, read-out: IC50, TSLP, CCL17
In short: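 Human monocytes were taken from PBMCs isolated by density gradient from healthy donor blood. They were preincubated with serially diluted test compound (DMSO vehicle), then stimulated with recombinant TSLP. Supernatants were collected by brief centrifugation, and released CCL17 was quantified by ELISA or MSD U-plex immunoassay. Reduction versus vehicle-treated stimulated cells gave IC50.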

STAT3 phosphorylation = assay: pSTAT3 in whole lung homogenate, OVA-challenged rats; type: in vivo, rat; conditions: IT dosing, 2 hours after OVA challenge, vs OVA/vehicle
In short: (§2)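 In the OVA-sensitized, OVA-challenged rat model, test compound was given IT 1 h before challenge. Post-caval lung lobes taken 2 h after challenge were powderized in liquid nitrogen and lysed in buffer with protease/phosphatase inhibitors. Protein was measured by Bradford assay. Lysate (10 µg protein) was run on MSD phospho-STAT3/STAT5a/STAT5b/Akt(T308) plates, and blank-subtracted electrochemiluminescence was read.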

STAT5a phosphorylation = assay: pSTAT5a in whole lung homogenate, OVA-challenged rats; type: in vivo, rat; conditions: IT dosing, 2 hours after OVA challenge, vs OVA/vehicle
In short: as §2

STAT5b phosphorylation = assay: pSTAT5b in whole lung homogenate, OVA-challenged rats; type: in vivo, rat; conditions: IT dosing, 2 hours after OVA challenge, vs OVA/vehicle
In short: as §2

[13] = system: phosphorylated STAT3-positive cell nuclei; assay: pSTAT3 immunohistochemistry of lung sections, OVA-challenged rats; type: in vivo, rat; conditions: OVA/AZD4604 1 mg/kg versus OVA/vehicle
NF-κB = NF-κB p65 analysis in lung tissue, OVA rat model; type: in vivo; conditions: lung tissue 2 hours after OVA challenge
In short: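 In the OVA-sensitized, OVA-challenged rat model, test compound was given IT 1 h before challenge. Lungs were powderized 2 h after challenge and nuclear extracts prepared with a nuclear extraction kit. Nuclear extract (10 µg) was assayed for NF-κB p65 activation by TransAm ELISA-type assay.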

pAkt = pAkt analysis in lung tissue, OVA rat model; type: in vivo; conditions: lung tissue 2 hours after OVA challenge
In short: as §2

OVA-challenged rats = assay: Airway and lung inflammation in OVA-induced rat model of asthma; type: in vivo; conditions: IT
In short: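 Rats sensitized IP with OVA (100 µg/rat) in aluminium/magnesium hydroxide on days 0, 14, 21 and challenged day 28 with 1% aerosolized OVA for 30 min. Test compound was given IT under isoflurane at 1 mL/kg, 1 h before challenge (100–3000 µg/kg). BAL (2 × 3 mL RPMI) was taken 24 h post-challenge. Leukocytes were counted automatically, with differentials from Wright-stained cytospins; n=7–10/group.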

JAK1 = JAK1 (Homo sapiens, UniProt P23458); conditions: biochemical assays; cited from earlier work
JAK1, sequence (P23458 whole entry): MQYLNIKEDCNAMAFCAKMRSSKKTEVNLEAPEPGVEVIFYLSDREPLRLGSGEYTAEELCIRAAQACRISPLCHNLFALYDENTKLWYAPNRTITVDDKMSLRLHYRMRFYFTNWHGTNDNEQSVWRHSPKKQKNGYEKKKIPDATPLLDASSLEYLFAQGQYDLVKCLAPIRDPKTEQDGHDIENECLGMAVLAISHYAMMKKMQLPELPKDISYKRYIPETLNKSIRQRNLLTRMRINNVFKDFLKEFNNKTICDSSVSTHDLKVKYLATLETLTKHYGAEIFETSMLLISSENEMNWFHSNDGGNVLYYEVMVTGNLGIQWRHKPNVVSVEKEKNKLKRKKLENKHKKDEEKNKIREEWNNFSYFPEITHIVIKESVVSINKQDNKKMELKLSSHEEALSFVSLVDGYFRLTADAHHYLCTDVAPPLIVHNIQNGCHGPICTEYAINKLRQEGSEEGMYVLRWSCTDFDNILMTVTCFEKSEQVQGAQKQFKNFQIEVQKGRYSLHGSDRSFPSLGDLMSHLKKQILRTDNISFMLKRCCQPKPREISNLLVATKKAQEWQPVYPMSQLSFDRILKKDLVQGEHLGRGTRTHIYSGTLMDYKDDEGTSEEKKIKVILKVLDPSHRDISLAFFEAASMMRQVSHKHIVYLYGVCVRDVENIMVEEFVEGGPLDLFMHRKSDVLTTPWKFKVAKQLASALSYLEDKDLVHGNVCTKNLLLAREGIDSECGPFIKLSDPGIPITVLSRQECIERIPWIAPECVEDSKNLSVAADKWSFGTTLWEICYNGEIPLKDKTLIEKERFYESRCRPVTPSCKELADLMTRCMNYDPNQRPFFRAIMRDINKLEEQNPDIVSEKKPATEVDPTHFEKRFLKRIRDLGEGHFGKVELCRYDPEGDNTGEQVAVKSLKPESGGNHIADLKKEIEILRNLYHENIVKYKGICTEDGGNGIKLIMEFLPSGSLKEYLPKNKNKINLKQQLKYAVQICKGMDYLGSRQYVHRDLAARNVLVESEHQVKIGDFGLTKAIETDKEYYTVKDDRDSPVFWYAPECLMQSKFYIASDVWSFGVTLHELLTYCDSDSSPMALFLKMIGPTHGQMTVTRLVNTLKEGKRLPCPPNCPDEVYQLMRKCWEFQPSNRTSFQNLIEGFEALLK

IC50 (JAK3): > 10000 nM
pKa (Basic pKa, measured): 7.9
solubility thermodynamic [1]: 6.6 µM (≈ 3.96 µg/mL)
solubility kinetic [2]: 18 µM (≈ 10.8 µg/mL)
Papp [3]: 6.7 ×10⁻⁶ cm/s
In vitro rat plasma protein binding, % free [4]: 10.4 % free
Vd [5]: 9.9 L/kg
clearance [5]: 33 mL/min/kg
half-life [5]: 4.2 h
proportion of the dose remaining in whole lung tissue 24 hours after administration ([6]; IT, assuming 100% lung deposition): 0.3%
half-life ([6]; lung, inhaled or intranasal): ~5 h
half-life ([6]; lung, other: intratracheal): 5 h
half-life ([6]; plasma, inhaled or intranasal): ~5 h
IC50 [7]: 1.2 nM
IC50 [8]: 98 nM
IC50 [9]: 16.9 nM
IC50 [10]: 21 nM
IC50 [11]: 23.1 nM
IC50 [12]: 57 nM
SMILES: COC[C@H](C(=O)Nc1cccc2c(-c3nc(Nc4cccc(S(C)(=O)=O)c4F)ncc3F)c[nH]c12)N1CCN(C)CC1 [AZD4604]
STAT3 phosphorylation in whole lung homogenates (STAT3 phosphorylation): dose-dependently inhibited
STAT5a phosphorylation in whole lung homogenates (STAT5a phosphorylation): dose-dependently inhibited
STAT5b phosphorylation in whole lung homogenates (STAT5b phosphorylation): dose-dependently inhibited
proportion of phosphorylated STAT3-positive cell nuclei in endothelium and bronchial epithelium ([13]; P < 0.01): significantly reduced
proportion of phosphorylated STAT3-positive cell nuclei in the alveolar epithelium ([13]; P < 0.05): significantly reduced
effect on NF-κB (NF-κB): no significant effect
effect on pAkt (pAkt): no significant effect
eosinophil numbers in BALF (OVA-challenged rats; 24 hours after OVA challenge, vs OVA/vehicle): numerically reduced
eosinophil numbers in lung tissue (OVA-challenged rats; 24 hours after OVA challenge, vs vehicle, to levels seen in saline-challenged animals): reduced
cytokines eotaxin and IL-1β in BALF (OVA-challenged rats; vs OVA/vehicle): numerically lowered
levels of lymphocytes, neutrophils, and macrophages in BALF (OVA-challenged rats; vs OVA/vehicle): numerically lowered

SMILES: CN(CCC#N)C1CCN(C(=O)Cn2cc(NC(=O)c3cnn4cccnc34)c(-c3cc(Cl)ccc3OC(F)F)n2)CC1 [GDC-0214]
increased selectivity for JAK1 over JAK2 (JAK1): twofold

SMILES: CN(CCC#N)C1CCN(C(=O)Cn2cc(NC(=O)c3cnn4cccnc34)c(-c3cc(Cl)ccc3OC(F)F)n2)CC1 [iJak-381]
increased selectivity for JAK1 over JAK2 (JAK1): sixfold
